# ChEMBL document CHEMBL1134964, “Heterocyclic benzazole derivatives with antimycobacterial in vitro activity” (2002)
# Tests used:
# Assay type in all cases: functional
# Mycobacterium kansasii [1] = test: In vitro inhibition of Mycobacterium Kansasi (My 235/80) growth after 7 days culture.; conditions: 168 h
# Mycobacterium kansasii [2] = test: In vitro minimum inhibitory concentration the compound for anti-mycobacterial activity was determined against Mycobacterium kansasii (My 235/80) by micromethod after 21 days of incubation; conditions: 504 h
# [3] = system: Mycobacterium tuberculosis; test: In vitro inhibition of Mycobacterium Tuberculosis (My 331/88) growth after 21 days culture.; conditions: 504 h
# In short: (§1)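 Micromethod broth MIC. Compounds tested at 500, 250, 125, 32, 16, 8, 4 and 2, plus one intermediate level between 125 and 32. Plates incubated at 37 C and read at 7, 14 and 21 days. MIC is the lowest concentration at which growth of the mycobacteria was inhibited. MIC could not be set where solubility in the test medium was limited.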
# Mycobacterium kansasii [4] = test: In vitro inhibition of Mycobacterium Kansasi (My 6 509/96) growth after 21 days culture.; conditions: 504 h
# Mycobacterium avium [5] = test: In vitro inhibition of Mycobacterium Avium growth after 14 days culture.; conditions: 336 h; in short: as §1
# [6] = system: Mycobacterium tuberculosis; test: In vitro inhibition of Mycobacterium Tuberculosis (My 331/88) growth after 14 days culture.; conditions: 336 h; in short: as §1
# Mycobacterium avium [7] = test: In vitro inhibition of Mycobacterium Avium (My 330/88) growth after 21 days culture.; conditions: 504 h; in short: as §1
# Mycobacterium kansasii [8] = test: In vitro inhibition of Mycobacterium Kansasi (My 6 509/96) growth after 14 days culture.; conditions: 336 h
# Mycobacterium kansasii [9] = test: In vitro minimum inhibitory concentration the compound for anti-mycobacterial activity was determined against Mycobacterium kansasii (My 6 509/96) by micromethod after 7 days of incubation; conditions: 168 h
# Mycobacterium kansasii [10] = test: In vitro inhibition of Mycobacterium Kansasi (My 235/80) growth after 14 days culture.; conditions: 336 h
# HeLa = test: The compound was tested for cytotoxicity against HeLa cells.; conditions: Homo sapiens
# [11] = Ratio of cytotoxicity to minimum inhibitory concentration of Mycobacterium tuberculosis My 331/88 was evaluated
# Mycobacterium kansasii [12] = test: In vitro minimum inhibitory concentration the compound for anti-mycobacterial activity was determined against Mycobacterium kansasii (My 235/80) by micromethod after 14 days of incubation; conditions: 336 h
# Mycobacterium avium [13] = test: In vitro minimum inhibitory concentration the compound for anti-mycobacterial activity was determined against Mycobacterium avium (My 330/88) by micromethod after 21 days of incubation; conditions: 504 h; in short: as §1
# Mycobacterium kansasii [14] = test: In vitro minimum inhibitory concentration the compound for anti-mycobacterial activity was determined against Mycobacterium kansasii (My 6 509/96) by micromethod after 21 days of incubation; conditions: 504 h
# Mycobacterium avium [15] = test: In vitro minimum inhibitory concentration the compound for anti-mycobacterial activity was determined against Mycobacterium avium (My 330/88) by micromethod after 14 days of incubation; conditions: 336 h; in short: as §1
# Mycobacterium kansasii [16] = test: In vitro minimum inhibitory concentration the compound for anti-mycobacterial activity was determined against Mycobacterium kansasii (My 6 509/96) by micromethod after 14 days of incubation; conditions: 336 h
# Mycobacterium kansasii [17] = test: In vitro inhibition of Mycobacterium Kansasi (My 235/80) growth after 21 days culture.; conditions: 504 h
# Mycobacterium kansasii [18] = test: In vitro minimum inhibitory concentration of the compound for anti-mycobacterial activity was determined against Mycobacterium kansasii (My 6 509/96) by micromethod after 7 days of incubation; conditions: 168 h
# [19] = system: Mycobacterium tuberculosis; test: In vitro minimum inhibitory concentration the compound for anti-mycobacterial activity was determined against Mycobacterium tuberculosis (My 331/88) by micromethod after 21 days of incubation; conditions: 504 h; in short: as §1
# Mycobacterium kansasii [20] = test: In vitro inhibition of Mycobacterium Kansasi (My 6 509/96) growth after 7 days culture.; conditions: 168 h
SMILES,MIC (Mycobacterium kansasii [1]) [µM],MIC [3] [µM],MIC (Mycobacterium kansasii [4]) [µM],MIC (Mycobacterium avium [5]) [µM],MIC [6] [µM],MIC (Mycobacterium avium [7]) [µM],MIC (Mycobacterium kansasii [8]) [µM],MIC (Mycobacterium kansasii [10]) [µM],CC50 (HeLa) [µM],Safety index [11],MIC (Mycobacterium kansasii [17]) [µM],MIC (Mycobacterium kansasii [20]) [µM],further results
O=[N+]([O-])c1ccccc1CSc1nc2ccccc2s1,62,500,125,125,125,> 250,32,125,–,–,–,–,MIC (Mycobacterium kansasii [2]): 500 µM; MIC (Mycobacterium kansasii [9]): 32 µM
O=[N+]([O-])c1ccc(CSc2nc3ccccc3o2)c([N+](=O)[O-])c1,4,8,8,> 16,8,> 32,8,–,136,17,–,–,MIC (Mycobacterium kansasii [2]): 4 µM; MIC (Mycobacterium kansasii [12]): 4 µM; MIC (Mycobacterium kansasii [9]): 4 µM
NC(=S)c1cccc(CSc2nc3ccccc3o2)c1,8,16,–,–,8,–,–,–,71.9,9,–,–,MIC (Mycobacterium kansasii [2]): 32 µM; MIC (Mycobacterium kansasii [12]): 32 µM; MIC (Mycobacterium avium [13]): 62 µM; MIC (Mycobacterium kansasii [14]): 32 µM; MIC (Mycobacterium kansasii [9]): 8 µM; MIC (Mycobacterium avium [15]): 62 µM; MIC (Mycobacterium kansasii [16]): 32 µM
NC(=S)c1cccc(CSc2nc3ccccc3s2)c1,8,–,16,32,–,62,16,16,36.7,4.6,16,–,MIC (Mycobacterium kansasii [18]): 8 µM; MIC [19]: 16 µM
O=[N+]([O-])c1cccc(CSc2nc3ccccc3s2)c1,62,> 125,> 62,62,> 62,62,62,> 125,–,–,> 125,32,–
N#Cc1cccc(CSc2nc3ccccc3s2)c1,125,250,125,32,62,62,62,250,–,–,500,32,–
O=[N+]([O-])c1cc(CSc2nc3ccccc3o2)cc([N+](=O)[O-])c1,2,8,8,> 16,8,> 32,8,4,> 151,>18.9,4,4,–
N#Cc1cccc(CSc2nc3ccccc3o2)c1,32,125,62,62,125,62,62,62,–,–,125,32,–
NC(=S)c1ccc(CSc2nc3ccccc3o2)cc1,8,16,16,32,8,32,16,16,78.6,9.8,16,8,–
c1ccc(CSc2nc3ccccc3o2)cc1,125,500,250,62,250,125,125,250,–,–,250,32,–
c1ccc(CSc2nc3ccccc3s2)cc1,62,500,–,–,250,–,–,–,–,–,–,–,MIC (Mycobacterium kansasii [2]): > 500 µM; MIC (Mycobacterium kansasii [12]): 500 µM; MIC (Mycobacterium avium [13]): 62 µM; MIC (Mycobacterium kansasii [14]): 250 µM; MIC (Mycobacterium kansasii [9]): 62 µM; MIC (Mycobacterium avium [15]): 32 µM; MIC (Mycobacterium kansasii [16]): 125 µM
O=[N+]([O-])c1cccc(CSc2nc3ccccc3o2)c1,32,125,> 32,> 32,> 62,> 62,32,> 32,–,–,> 32,32,–
O=[N+]([O-])c1ccc(CSc2nc3ccccc3o2)cc1,32,> 125,> 32,> 32,> 62,> 62,32,32,–,–,> 62,32,–
NC(=S)c1ccc(CSc2nc3ccccc3s2)cc1,4,8,8,16,4,32,8,8,> 158,>39.5,8,4,–
Sc1nc2ccccc2s1 [2-MERCAPTOBENZOTHIAZOLE],62,62,–,–,62,–,–,–,–,–,–,–,MIC (Mycobacterium kansasii [2]): > 125 µM; MIC (Mycobacterium kansasii [12]): 125 µM; MIC (Mycobacterium avium [13]): > 62 µM; MIC (Mycobacterium kansasii [14]): > 62 µM; MIC (Mycobacterium kansasii [9]): 62 µM; MIC (Mycobacterium avium [15]): > 62 µM; MIC (Mycobacterium kansasii [16]): > 62 µM
Sc1nc2ccccc2o1,500,500,1000,250,500,500,500,1000,–,–,1000,250,–
O=[N+]([O-])c1ccc(CSc2nc3ccccc3s2)cc1,32,> 125,> 125,32,> 32,> 62,> 32,> 62,–,–,> 250,32,–
O=[N+]([O-])c1cc(CSc2nc3ccccc3s2)cc([N+](=O)[O-])c1,16,2,> 62,62,2,62,32,16,> 144,>72,> 62,–,–
NNC(=O)c1ccncc1 [ISONIAZID],> 250,1,4,> 250,0.5,> 250,2,> 250,–,–,> 250,2,–
N#Cc1ccc(CSc2nc3ccccc3s2)cc1,125,62,32,32,62,> 32,32,250,–,–,> 500,16,–
O=[N+]([O-])c1ccc(CSc2nc3ccccc3s2)c([N+](=O)[O-])c1,8,4,> 32,> 32,2,> 32,8,8,> 144,>72,16,8,–
N#Cc1ccc(CSc2nc3ccccc3o2)cc1,32,> 62,> 32,62,> 62,62,32,32,–,–,> 32,16,–
O=[N+]([O-])c1ccccc1CSc1nc2ccccc2o1,125,> 250,> 62,> 125,> 250,> 125,> 62,125,–,–,> 125,62,–
